Positions of bridges follow the written chain, without caps; N, C: chain ends. Non-standard residues stand in square brackets, D forms with d. Residues, ends and D or L forms follow the SMILES beside them. pY = N[C@@H](Cc1ccc(OP(=O)(O)O)cc1)C(=O)O

Experimental findings from ChEMBL document CHEMBL1132201, “Potent inhibition of Grb2 SH2 domain binding by non-phosphate-containing ligands” (J Med Chem, 1999) are described below.

Experiment [1] has as its target T1, Growth factor receptor-bound protein 2 (Homo sapiens, UniProt P62993). Briefly: (§1) Inhibition of Grb2 SH2 domain binding in MDA-MB-453 human breast carcinoma cell lysates. In outline: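 Lysates of serum-treated MDA-MB-453 cells were made in 1% Triton X-100/PBS with 0.2 mM NaVO4 and incubated 30 min with compound. Grb2 was immunoprecipitated from 5 mg lysate with anti-Grb2 and protein A Sepharose. Proteins were resolved by 8–16% SDS-PAGE, and coprecipitated p185erbB-2 was detected by anti-phosphotyrosine Western blot. Single experiment, equal lysate amounts.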

For experiment [2], the target named is T1, Growth factor receptor-bound protein 2. Briefly: Inhibition of Growth factor receptor bound protein 2 SH2 domain binding in plasmon resonance binding assay. The gist of the method: (§2)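 Biotin-DDPSpYVNVQ (SHC phosphopeptide) immobilized on SA5 streptavidin chips at 2 nM. Equilibrium Ru was read 20 s after flow ended and compared with binding without inhibitor to derive IC50. Two experiments on separate chips.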

Experiment [3] has the same target. As to the kind of experiment: Inhibition of Grb2 SH2 domain binding by surface plasmon resonance. The gist of the method: as §2
Experiment [4] shares this target. Described as §1. As to conditions: in the assay text read “cells” for “cell lysates”.
Experiment [5] shares this target. As to the kind of experiment: Inhibition of Grb2 SH2 domain binding.

T1 sequence (P62993 whole entry, the tested form may be a part): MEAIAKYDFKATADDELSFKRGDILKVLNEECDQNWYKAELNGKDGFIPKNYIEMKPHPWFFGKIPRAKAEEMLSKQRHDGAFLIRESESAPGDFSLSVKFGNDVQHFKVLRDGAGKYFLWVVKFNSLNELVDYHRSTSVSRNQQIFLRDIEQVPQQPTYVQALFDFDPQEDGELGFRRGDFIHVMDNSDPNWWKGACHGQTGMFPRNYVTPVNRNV

Turning to `CC(=O)N[C@@H](Cc1ccc(C(F)(F)P(=O)(O)O)cc1)C(=O)NC1(C(=O)N[C@@H](CC(N)=O)C(=O)NCCCc2cccc3ccccc23)CCCCC1`, the IC50 is 500 nM in experiment [1] and 80 nM in experiment [2].

In experiment [3], `CC(=O)N[C@@H](Cc1ccc(OP(=O)(O)O)cc1)C(=O)NC1(C(=O)N[C@@H](CC(N)=O)C(=O)NCCCc2cccc3ccccc23)CCCCC1` returned a half-inhibitory concentration (IC50) of 70 nM.

For `CC(=O)N[C@@H](Cc1ccc(O)cc1)C(=O)NC1(C(=O)N[C@@H](CC(N)=O)C(=O)NCCCc2cccc3ccccc23)CCCCC1`, in experiment [4], the IC50 is > 50 µM.

For the compound `CC(=O)N[C@@H](Cc1ccc(CP(=O)(O)O)cc1)C(=O)NC1(C(=O)N[C@@H](CC(N)=O)C(=O)NCCCc2cccc3ccccc23)CCCCC1`, the IC50 in experiment [1] was determined as 500 nM; in experiment [2] it was 80 nM. As for `CC(=O)N[C@@H](Cc1ccc(OCC(=O)O)c(C(=O)O)c1)C(=O)NC1(C(=O)N[C@@H](CC(N)=O)C(=O)NCCCc2cccc3ccccc23)CCCCC1`, the concentration for half-maximal inhibition (IC50) in experiment [2] was 6700 nM. For the compound `CC(=O)N[C@@H](Cc1ccc(OP(=O)(O)O)cc1)C(=O)NC1(C(=O)N[C@@H](CC(N)=O)C(=O)NCCCc2c(O)ccc3ccccc23)CCCCC1`, in experiment [5], the IC50 turned out to be 11 nM. As for `CC(=O)N[C@@H](Cc1ccc(OCC(=O)O)c(OCC(=O)O)c1)C(=O)NC1(C(=O)N[C@@H](CC(N)=O)C(=O)NCCCc2cccc3ccccc23)CCCCC1`, in experiment [2], the IC50 is > 100000 nM.

As for `NC(=O)C[C@H](NC(=O)C1(NC(=O)[C@H](Cc2ccc(OCC(=O)O)c(C(=O)O)c2)NC(=O)C(=O)O)CCCCC1)C(=O)NCCCc1cccc2ccccc12`, the values for the IC50 in experiment [1] and in experiment [2] were 500 nM and 1300 nM, respectively. In experiment [1], `NC(=O)C[C@H](NC(=O)C1(NC(=O)[C@H](Cc2ccc(CP(=O)(O)O)cc2)NC(=O)C(=O)O)CCCCC1)C(=O)NCCCc1cccc2ccccc12` came in with a half-inhibitory concentration (IC50) of 500 nM. Compound `CC[C@H](C)[C@@H]1NC(=O)[C@H](Cc2ccc(OP(=O)(O)O)cc2)NC(=O)[C@@H](NC(C)=O)CSSC[C@@H](C(N)=O)NC(=O)[C@H](CC(N)=O)NC1=O` (Ac-C[pY]INC-NH2; disulfide 1-5) displayed an IC50 in experiment [5] of 370 nM. The same measure, in the same setting: to `CC(C)[C@H](NC(=O)[C@H](CC(N)=O)NC(=O)[C@@H](NC(=O)[C@H](Cc1ccc(OP(=O)(O)O)cc1)NC(=O)[C@H](CO)NC(=O)[C@@H]1CCCN1C(=O)[C@H](CC(=O)O)NC(=O)[C@@H](N)CC(=O)O)C(C)C)C(=O)N[C@@H](CCC(N)=O)C(=O)O` (H-DDPS[pY]VNVQ-OH) belongs 1300 nM.

As a reminder, the IC50 is the point on the concentration scale where inhibition reaches its midpoint.
